# Results as given in ChEMBL document CHEMBL5058577, “EUbOPEN Chemogenomics Library 2 (Multiplex)” (2022).
# System: Fibroblast
# Assay: Multiplex assay against human fibroblast
# Format: toxicity, cell-based
# Outline: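 Cells stained live at seeding with Hoechst33342, BioTracker Green Microtubule Cytoskeleton Dye, MitoTracker Red and Annexin V Alexa Fluor 680 were imaged on a CQ1 microscope at 37°C and 5% CO2 after compound addition. Their classification by CellPathfinder machine-learning gating ran from Hoechst high-intensity objects versus normal cells, to healthy, pyknosed or fragmented nuclei among normal cells, to mitotic or apoptotic among pyknosed cells. Tubulin, mitochondrial-mass and membrane-permeability phenotypes are per cents of healthy-nucleus cells.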
# [1] = 12 h, 1 µM, compound concentration 1 uM, replicate 1
# [2] = 12 h, 1 µM, compound concentration 1 uM, replicate 2
# [3] = 12 h, 10 µM, compound concentration 10 uM, replicate 1
# [4] = 12 h, 10 µM, compound concentration 10 uM, replicate 2
# [5] = 24 h, 1 µM, compound concentration 1 uM, replicate 1
# [6] = 24 h, 1 µM, compound concentration 1 uM, replicate 2
# [7] = 24 h, 10 µM, compound concentration 10 uM, replicate 1
# [8] = 24 h, 10 µM, compound concentration 10 uM, replicate 2
# [9] = 48 h, 1 µM, compound concentration 1 uM, replicate 1
# [10] = 48 h, 1 µM, compound concentration 1 uM, replicate 2
# [11] = 48 h, 10 µM, compound concentration 10 uM, replicate 1
# [12] = 48 h, 10 µM, compound concentration 10 uM, replicate 2
smiles,measurement,setting,value
N#Cc1c(Oc2cccc(OS(=O)(=O)CCCC(F)(F)F)c2)cccc1C(F)(F)F,Population Apoptotic (%),[1],51%
same,Population Fragmented Nuclei (%),[1],13%
same,Population Healthy Nuclei (%),[1],63%
same,Population Hoechst High Intensity Objects (%),[1],2%
same,Population Membrane Permeable-Phenotype (%),[1],1%
same,Population Mitochondria Different-Phenotype (%),[1],7%
same,Population Mitotic Cells (%),[1],48%
same,Population Normal (%),[1],97%
same,Population Pyknosed Nuclei (%),[1],23%
same,Population Tubulin-Different-Phenotype (%),[1],38%
same,Total Cell Count,[1],146
same,Population Apoptotic (%),[2],38%
same,Population Fragmented Nuclei (%),[2],27%
same,Population Healthy Nuclei (%),[2],48%
same,Population Hoechst High Intensity Objects (%),[2],7%
same,Population Membrane Permeable-Phenotype (%),[2],9%
same,Population Mitotic Cells (%),[2],61%
same,Population Normal (%),[2],92%
same,Population Pyknosed Nuclei (%),[2],24%
same,Population Tubulin-Different-Phenotype (%),[2],59%
same,Total Cell Count,[2],148
same,Population Apoptotic (%),[3],31%
same,Population Fragmented Nuclei (%),[3],14%
same,Population Healthy Nuclei (%),[3],59%
same,Population Hoechst High Intensity Objects (%),[3],6%
same,Population Membrane Permeable-Phenotype (%),[3],1%
same,Population Mitochondria Different-Phenotype (%),[3],7%
same,Population Mitotic Cells (%),[3],68%
same,Population Normal (%),[3],93%
same,Population Pyknosed Nuclei (%),[3],26%
same,Population Tubulin-Different-Phenotype (%),[3],36%
same,Total Cell Count,[3],180
same,Population Apoptotic (%),[4],66%
same,Population Fragmented Nuclei (%),[4],42%
same,Population Healthy Nuclei (%),[4],22%
same,Population Hoechst High Intensity Objects (%),[4],7%
same,Population Membrane Permeable-Phenotype (%),[4],13%
same,Population Mitochondria Different-Phenotype (%),[4],3%
same,Population Mitotic Cells (%),[4],33%
same,Population Normal (%),[4],92%
same,Population Pyknosed Nuclei (%),[4],35%
same,Population Tubulin-Different-Phenotype (%),[4],75%
same,Total Cell Count,[4],138
same,Population Apoptotic (%),[5],50%
same,Population Fragmented Nuclei (%),[5],20%
same,Population Healthy Nuclei (%),[5],62%
same,Population Hoechst High Intensity Objects (%),[5],6%
same,Population Membrane Permeable-Phenotype (%),[5],1%
same,Population Mitochondria Different-Phenotype (%),[5],4%
same,Population Mitotic Cells (%),[5],50%
same,Population Normal (%),[5],93%
same,Population Pyknosed Nuclei (%),[5],17%
same,Population Tubulin-Different-Phenotype (%),[5],45%
same,Total Cell Count,[5],148
same,Population Apoptotic (%),[6],54%
same,Population Fragmented Nuclei (%),[6],33%
same,Population Healthy Nuclei (%),[6],50%
same,Population Hoechst High Intensity Objects (%),[6],3%
same,Population Membrane Permeable-Phenotype (%),[6],5%
same,Population Mitochondria Different-Phenotype (%),[6],5%
same,Population Mitotic Cells (%),[6],45%
same,Population Normal (%),[6],96%
same,Population Pyknosed Nuclei (%),[6],16%
same,Population Tubulin-Different-Phenotype (%),[6],57%
same,Total Cell Count,[6],147
same,Population Apoptotic (%),[7],44%
same,Population Fragmented Nuclei (%),[7],13%
same,Population Healthy Nuclei (%),[7],59%
same,Population Hoechst High Intensity Objects (%),[7],5%
same,Population Membrane Permeable-Phenotype (%),[7],4%
same,Population Mitochondria Different-Phenotype (%),[7],12%
same,Population Mitotic Cells (%),[7],55%
same,Population Normal (%),[7],94%
same,Population Pyknosed Nuclei (%),[7],27%
same,Population Tubulin-Different-Phenotype (%),[7],43%
same,Total Cell Count,[7],174
same,Population Apoptotic (%),[8],61%
same,Population Fragmented Nuclei (%),[8],40%
same,Population Healthy Nuclei (%),[8],23%
same,Population Hoechst High Intensity Objects (%),[8],8%
same,Population Membrane Permeable-Phenotype (%),[8],18%
same,Population Mitochondria Different-Phenotype (%),[8],22%
same,Population Mitotic Cells (%),[8],38%
same,Population Normal (%),[8],91%
same,Population Pyknosed Nuclei (%),[8],36%
same,Population Tubulin-Different-Phenotype (%),[8],77%
same,Total Cell Count,[8],127
same,Population Apoptotic (%),[9],60%
same,Population Fragmented Nuclei (%),[9],18%
same,Population Healthy Nuclei (%),[9],66%
same,Population Hoechst High Intensity Objects (%),[9],7%
same,Population Membrane Permeable-Phenotype (%),[9],1%
same,Population Mitochondria Different-Phenotype (%),[9],5%
same,Population Mitotic Cells (%),[9],40%
same,Population Normal (%),[9],92%
same,Population Pyknosed Nuclei (%),[9],14%
same,Population Tubulin-Different-Phenotype (%),[9],42%
same,Total Cell Count,[9],145
same,Population Apoptotic (%),[10],38%
same,Population Fragmented Nuclei (%),[10],26%
same,Population Healthy Nuclei (%),[10],59%
same,Population Hoechst High Intensity Objects (%),[10],5%
same,Population Membrane Permeable-Phenotype (%),[10],13%
same,Population Mitochondria Different-Phenotype (%),[10],2%
same,Population Mitotic Cells (%),[10],61%
same,Population Normal (%),[10],94%
same,Population Tubulin-Different-Phenotype (%),[10],56%
same,Total Cell Count,[10],133
same,Population Apoptotic (%),[11],52%
same,Population Fragmented Nuclei (%),[11],20%
same,Population Healthy Nuclei (%),[11],54%
same,Population Hoechst High Intensity Objects (%),[11],9%
same,Population Membrane Permeable-Phenotype (%),[11],2%
same,Population Mitochondria Different-Phenotype (%),[11],12%
same,Population Mitotic Cells (%),[11],47%
same,Population Normal (%),[11],90%
same,Population Pyknosed Nuclei (%),[11],24%
same,Population Tubulin-Different-Phenotype (%),[11],47%
same,Total Cell Count,[11],172
same,Population Apoptotic (%),[12],59%
same,Population Fragmented Nuclei (%),[12],43%
same,Population Healthy Nuclei (%),[12],31%
same,Population Hoechst High Intensity Objects (%),[12],2%
same,Population Membrane Permeable-Phenotype (%),[12],23%
same,Population Mitochondria Different-Phenotype (%),[12],15%
same,Population Mitotic Cells (%),[12],40%
same,Population Normal (%),[12],97%
same,Population Pyknosed Nuclei (%),[12],25%
same,Population Tubulin-Different-Phenotype (%),[12],89%
same,Total Cell Count,[12],150
